In ChEMBL document CHEMBL1148438, “Discovery of a new family of inhibitors of human cytomegalovirus (HCMV) based upon lipophilic alkyl furano pyrimidine dideoxy nucleosides: action via a novel non-nucleosidic mechanism” (J Med Chem, 2004):

Columns and labels:
HEL [1] = experiment: Cytostatic concentration required to inhibit HEL cell proliferation measured at day 4; type: functional; conditions: Homo sapiens, 96 h
In short: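 Growing, subconfluent HEL cells were exposed to different compound concentrations, then trypsinized and counted with a Coulter counter. The 50% value was the concentration reducing cell number by 50% relative to untreated cells.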

HEL [2] = experiment: Effective concentration required to inhibit HCMV Davis strain-induced cytopathicity in human embryonic lung (HEL) fibroblast cell cultures at day 7 of postinfection; type: functional, cell-based; conditions: 168 h
In short: (§1)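 Confluent HEL fibroblast monolayers were infected with 100 PFU of HCMV per well and adsorbed for 1-2 h. Residual virus was removed, and cells were kept in MEM with 2% inactivated FCS, 1% L-glutamine and 0.3% sodium bicarbonate plus varying compound concentrations. Cytopathicity was scored at day 7, and EC50 was the concentration reducing virus-induced CPE by 50% versus untreated control.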

HEL [3] = experiment: Effective concentration required to inhibit HCMV AD169 strain-induced cytopathicity in human embryonic lung (HEL) fibroblast cell cultures at day 7 of postinfection; type: functional, cell-based; conditions: 168 h; in short: as §1
HEL [4] = experiment: Minimal cytotoxic concentration required to cause a microscopically visible alteration of HEL cell morphology as measured at day 7 postinfection; type: functional; conditions: Homo sapiens, 168 h
In short: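 MCC was assessed within the antiviral assay on confluent HEL monolayers exposed to varying compound concentrations. It was taken at day 7 as the lowest concentration giving microscopically visible cytotoxicity (altered morphology).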

Row | Compound | CC50 (HEL [1]) [µM] | EC50 (HEL [2]) [µM] | EC50 (HEL [3]) [µM] | MCC (HEL [4]) [µM]
1 | CCCCCCCCCCCCCCc1cc2cn(C3CCC(CO)O3)c(=O)nc2o1 (stereo not drawn) | > 200 | 40 | 25 | 200
2 | CCCCCCCCc1cc2cn(C3CCC(CO)O3)c(=O)nc2o1 (stereo not drawn) | 112 | 3 | 2.5 | 20
3 | CCCCCCc1cc2cn(C3CCC(CO)O3)c(=O)nc2o1 (stereo not drawn) | 143 | > 50 | 32 | 200
4 | CCCCCCCCCCCc1cc2cn(C3CCC(CO)O3)c(=O)nc2o1 (stereo not drawn) | > 200 | 1.2 | 1.4 | 50
5 | CCCCCCCCCc1cc2cn(C3CCC(CO)O3)c(=O)nc2o1 (stereo not drawn) | > 200 | 1.3 | 1.2 | 58
6 | CCCCCCCCCCc1cc2cn(C3CCC(CO)O3)c(=O)nc2o1 (stereo not drawn) | > 200 | 3.2 | 2.6 | > 20
7 | CCCCCCCCCCCCc1cc2cn(C3CCC(CO)O3)c(=O)nc2o1 (stereo not drawn) | > 200 | 5 | 3.7 | 200
8 | Nc1ccn(C[C@@H](CO)OCP(=O)(O)O)c(=O)n1 [CIDOFOVIR] | 158 | – | – | > 150
9 | O=C(O)P(=O)(O)O [FOSCARNET] | 500 | 62 | 53 | > 400
10 | Nc1nc2c(ncn2COC(CO)CO)c(=O)[nH]1 [GANCICLOVIR] | > 150 | 3.9 | 2.7 | > 150
